Active and inactive are the calls of the source. The rule behind the calls is not given here.

These results are taken from ChEMBL document CHEMBL4145619, “Computer-Assisted Discovery of Retinoid X Receptor Modulating Natural Products and Isofunctional Mimetics” (J Med Chem, 2018).

What all share (assay type): cell-based
In data set [1] the target is T1, Retinoic acid receptor RXR-beta (Homo sapiens) (UniProt P28702).
T1 sequence (whole entry): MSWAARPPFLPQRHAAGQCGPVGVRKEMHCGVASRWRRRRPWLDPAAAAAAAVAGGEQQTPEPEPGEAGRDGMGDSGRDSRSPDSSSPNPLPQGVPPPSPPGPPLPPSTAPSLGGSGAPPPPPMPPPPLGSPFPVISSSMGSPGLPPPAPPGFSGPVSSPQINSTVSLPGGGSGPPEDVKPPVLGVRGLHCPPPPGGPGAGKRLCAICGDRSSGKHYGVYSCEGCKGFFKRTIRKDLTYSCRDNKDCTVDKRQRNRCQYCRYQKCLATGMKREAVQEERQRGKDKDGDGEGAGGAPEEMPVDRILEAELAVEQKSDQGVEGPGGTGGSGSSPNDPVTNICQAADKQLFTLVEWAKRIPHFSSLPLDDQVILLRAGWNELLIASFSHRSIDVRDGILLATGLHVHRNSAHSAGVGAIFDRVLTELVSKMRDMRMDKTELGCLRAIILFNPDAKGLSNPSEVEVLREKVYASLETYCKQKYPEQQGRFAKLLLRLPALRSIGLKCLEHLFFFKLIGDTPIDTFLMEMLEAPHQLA
As to the kind of experiment: Transactivation of human Gal4-fused RXRbeta LBD expressed in HEK293T cells after 12 to 14 hrs by dual-glo luciferase assay relative to bexarotene.

For data set [2], the target named is T2, Retinoic acid receptor alpha (Homo sapiens) (UniProt P10276).
T2 sequence (whole entry): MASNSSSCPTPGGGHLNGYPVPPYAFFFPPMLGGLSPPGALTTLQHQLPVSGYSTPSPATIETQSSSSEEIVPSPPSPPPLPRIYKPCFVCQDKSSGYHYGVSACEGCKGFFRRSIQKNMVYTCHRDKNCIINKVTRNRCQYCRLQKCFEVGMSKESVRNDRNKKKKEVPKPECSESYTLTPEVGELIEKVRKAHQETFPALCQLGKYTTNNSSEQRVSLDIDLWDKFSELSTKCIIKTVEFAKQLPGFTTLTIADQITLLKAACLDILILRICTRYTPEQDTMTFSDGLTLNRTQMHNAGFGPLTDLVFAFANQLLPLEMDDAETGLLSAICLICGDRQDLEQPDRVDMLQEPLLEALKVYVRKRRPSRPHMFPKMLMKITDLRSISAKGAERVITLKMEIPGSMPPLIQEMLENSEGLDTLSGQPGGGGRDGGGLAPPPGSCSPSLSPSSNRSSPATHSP
The data set can be described thus: Transactivation of human Gal4-fused RARalpha LBD expressed in HEK293T cells at 30 uM after 12 to 14 hrs by dual-glo luciferase assay. The essentials:
(§1)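 Single-concentration selectivity profiling in Gal4-hybrid reporter gene assays in HEK293T cells. Each nuclear receptor construct (RAR, PPAR, LXR, FXR, CAR, VDR, PXR, RXR) was tested at 30 μM.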

Data set [3] addresses T3, Nuclear receptor subfamily 1 group I member 3 (Homo sapiens, UniProt Q14994).
T3 sequence (Q14994 whole entry): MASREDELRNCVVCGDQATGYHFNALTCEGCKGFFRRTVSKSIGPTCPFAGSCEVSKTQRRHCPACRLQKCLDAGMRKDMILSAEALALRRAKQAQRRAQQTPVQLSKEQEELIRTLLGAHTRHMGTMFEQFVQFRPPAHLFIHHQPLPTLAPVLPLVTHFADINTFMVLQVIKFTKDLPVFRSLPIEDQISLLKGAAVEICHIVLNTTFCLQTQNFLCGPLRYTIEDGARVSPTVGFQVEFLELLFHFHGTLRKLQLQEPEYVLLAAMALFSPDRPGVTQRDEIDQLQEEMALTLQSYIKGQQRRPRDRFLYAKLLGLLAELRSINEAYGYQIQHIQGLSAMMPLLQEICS
The data set can be described thus: Transactivation of human Gal4-fused CAR LBD expressed in HEK293T cells at 30 uM after 12 to 14 hrs by dual-glo luciferase assay. The essentials: as §1

Data set [4] addresses T4, Vitamin D3 receptor (Homo sapiens) (UniProt P11473).
T4 sequence (whole entry): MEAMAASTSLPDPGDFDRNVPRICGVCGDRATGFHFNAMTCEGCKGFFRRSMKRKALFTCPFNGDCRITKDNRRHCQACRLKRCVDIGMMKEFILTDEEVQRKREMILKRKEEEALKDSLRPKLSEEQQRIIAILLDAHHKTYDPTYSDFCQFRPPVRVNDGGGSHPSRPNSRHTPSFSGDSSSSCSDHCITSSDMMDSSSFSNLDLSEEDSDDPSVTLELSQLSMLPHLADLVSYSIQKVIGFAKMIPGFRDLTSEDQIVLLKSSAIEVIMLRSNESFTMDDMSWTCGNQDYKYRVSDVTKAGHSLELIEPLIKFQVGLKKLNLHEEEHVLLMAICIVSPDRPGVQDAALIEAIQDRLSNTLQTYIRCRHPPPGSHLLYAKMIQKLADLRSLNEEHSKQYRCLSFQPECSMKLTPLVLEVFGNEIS
As to the kind of experiment: Transactivation of human Gal4-fused VDR LBD expressed in HEK293T cells at 30 uM after 12 to 14 hrs by dual-glo luciferase assay. The essentials: as §1

Data set [5] deals with T5, Peroxisome proliferator-activated receptor delta (Homo sapiens) (UniProt Q03181).
T5 sequence (whole entry): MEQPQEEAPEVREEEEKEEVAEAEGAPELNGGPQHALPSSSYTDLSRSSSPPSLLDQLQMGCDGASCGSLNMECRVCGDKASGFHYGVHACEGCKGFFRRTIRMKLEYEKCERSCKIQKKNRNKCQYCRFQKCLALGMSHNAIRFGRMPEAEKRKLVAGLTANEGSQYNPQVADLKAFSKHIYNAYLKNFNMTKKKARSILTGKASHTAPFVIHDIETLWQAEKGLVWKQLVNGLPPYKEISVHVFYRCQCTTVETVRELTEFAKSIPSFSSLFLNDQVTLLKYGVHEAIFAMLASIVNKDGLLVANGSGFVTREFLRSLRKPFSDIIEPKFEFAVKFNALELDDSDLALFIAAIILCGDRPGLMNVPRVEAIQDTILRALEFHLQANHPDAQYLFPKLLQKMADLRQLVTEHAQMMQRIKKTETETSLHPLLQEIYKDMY
As to the kind of experiment: Transactivation of human Gal4-fused PPARdelta LBD expressed in HEK293T cells at 30 uM after 12 to 14 hrs by dual-glo luciferase assay. In short, it runs like this:
as §1

For the molecule `CC1=C2[C@H](/C=C(\C)C(=O)O)CC[C@@H](C)[C@H]2CC1` [VALERENIC ACID], in data set [1], the fold change (FC) is 69. The result in data set [2], in data set [4] and in data set [5] was inactive. Also, in data set [3], the Activity result is given as “Not Active”.
